ChEMBL document CHEMBL4732018, “Design, synthesis, and biological evaluation of pyrazole-linked aloe emodin derivatives as potential anticancer agents” (RSC Med Chem, 2021)
Active and inactive are the calls of the source. No cut-off for these calls is given here.

Experiments:
MDA-MB-231 [1] = assay: Induction of cell cycle arrest in human MDA-MB-231 cells assessed as accumulation at G1/S phase at 10 uM measured after 24 hrs by PI staining based flow cytometry (reference value: 19.33 %); format: functional
MDA-MB-231 [2] = assay: Induction of apoptosis in human MDA-MB-231 cells assessed as increase in caspase 2 activity at 5 to 20 uM pretreated for 48 hrs followed by VDVAD-pNA substrate addition for 2 hrs by colorimetric analysis; format: functional, cell-based; conditions: dose 5-20 µM, time 50.0 hrs
How it was run: (§1)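 Colorimetric caspase kit. MDA-MB-231 cells were cultured 24 h, then treated at 0, 5, 10 and 20 µM for 48 h. Lysates were mixed with reaction buffer containing 10 mM DTT. pNA substrate was added at 4 mM final (VDVAD for caspase-2, DEVD for caspase-3, VEID for caspase-6) and incubated 2 h at 37 °C. Absorbance read at 405 nm; triplicate, mean ± SD.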

MDA-MB-231 [3] = assay: Induction of cell cycle arrest in human MDA-MB-231 cells assessed as accumulation at G1/S phase at 20 uM measured after 24 hrs by PI staining based flow cytometry (reference value: 19.33 %); format: functional
MDA-MB-231 [4] = assay: Induction of cell cycle arrest in human MDA-MB-231 cells assessed as accumulation at G0/G1 phase at 5 uM measured after 24 hrs by PI staining based flow cytometry (reference value: 76.36 %); format: functional
B16-F10 = assay: Anticancer activity against mouse B16-F10 cells assessed as cell growth inhibition measured after 48 hrs by MTT assay; format: functional, cell-based; conditions: B16-F10, 48 h
How it was run: (§2)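 MTT test on ATCC lines grown in RPMI with 10% FBS and antibiotic/antimycotic at 37 °C in 5% CO₂. Cells were seeded at 4 x 10^3/well and treated for 48 h at 2.5, 5, 10 and 20 µM, from DMSO stocks diluted in medium. MTT (10 mg/mL stock) was then added for 3 h and absorbance read at 540 nm. IC50 derived; three independent experiments.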

MDA-MB-231 [5] = assay: Induction of cell cycle arrest in human MDA-MB-231 cells assessed as accumulation at sub G0 phase at 10 uM measured after 24 hrs by PI staining based flow cytometry (reference value: 1.33 %); format: functional
HEK293 = assay: Cytotoxicity against human HEK293 cells assessed as cell growth inhibition measured after 48 hrs by MTT assay; format: cell-based; conditions: HEK293, 48 h; how it was run: as §2
MDA-MB-231 [6] = assay: Induction of cell cycle arrest in human MDA-MB-231 cells assessed as accumulation at sub G0 phase at 20 uM measured after 24 hrs by PI staining based flow cytometry (reference value: 1.33 %); format: functional
MDA-MB-231 [7] = assay: Induction of apoptosis in human MDA-MB-231 cells assessed as increase in caspase 3 activity at 5 to 20 uM pretreated for 48 hrs followed by DEVD-pNA substrate addition for 2 hrs by colorimetric analysis; format: functional, cell-based; conditions: dose 5-20 µM, time 50.0 hrs; how it was run: as §1
MDA-MB-231 [8] = assay: Induction of apoptosis in human MDA-MB-231 cells assessed as early apoptotic cells at 5 uM measured after 24 hrs by Annexin V-FITC/PI staining based flow cytometric analysis (reference value: 6.73 %); format: functional
MDA-MB-231 [9] = assay: Induction of apoptosis in human MDA-MB-231 cells assessed as increase in caspase 9 activity at 5 to 20 uM pretreated for 48 hrs followed by LEHD-pNA substrate addition for 2 hrs by colorimetric analysis; format: functional, cell-based; conditions: dose 5-20 µM, time 50.0 hrs
MDA-MB-231 [10] = assay: Induction of apoptosis in human MDA-MB-231 cells assessed as late apoptotic cells at 5 uM measured after 24 hrs by Annexin V-FITC/PI staining based flow cytometric analysis; format: functional
MDA-MB-231 [11] = assay: Induction of cell cycle arrest in human MDA-MB-231 cells assessed as accumulation at G2/M phase at 10 uM measured after 24 hrs by PI staining based flow cytometry (reference value: 4.31 %); format: functional
MDA-MB-231 [12] = assay: Induction of cell cycle arrest in human MDA-MB-231 cells assessed as accumulation at G2/M phase at 20 uM measured after 24 hrs by PI staining based flow cytometry (reference value: 4.31 %); format: functional
MDA-MB-231 [13] = assay: Induction of apoptosis in human MDA-MB-231 cells assessed as increase in caspase 8 activity at 5 to 20 uM pretreated for 48 hrs followed by IETD-pNA substrate addition for 2 hrs by colorimetric analysis; format: functional, cell-based; conditions: dose 5-20 µM, time 50.0 hrs
MDA-MB-231 [14] = assay: Induction of cell cycle arrest in human MDA-MB-231 cells assessed as accumulation at sub G0 phase at 5 uM measured after 24 hrs by PI staining based flow cytometry (reference value: 1.33 %); format: functional
MDA-MB-231 [15] = assay: Induction of apoptosis in human MDA-MB-231 cells assessed as early apoptotic cells at 20 uM measured after 24 hrs by Annexin V-FITC/PI staining based flow cytometric analysis (reference value: 6.73 %); format: functional
MDA-MB-231 [16] = assay: Induction of apoptosis in human MDA-MB-231 cells assessed as early apoptotic cells at 10 uM measured after 24 hrs by Annexin V-FITC/PI staining based flow cytometric analysis (reference value: 6.73 %); format: functional
MDA-MB-231 [17] = assay: Anticancer activity against human MDA-MB-231 cells assessed as cell growth inhibition measured after 48 hrs by MTT assay; format: functional, cell-based; conditions: MDA-MB-231, 48 h; how it was run: as §2
MDA-MB-231 [18] = assay: Induction of cell cycle arrest in human MDA-MB-231 cells assessed as accumulation at G2/M phase at 5 uM measured after 24 hrs by PI staining based flow cytometry (reference value: 4.31 %); format: functional
MDA-MB-231 [19] = assay: Induction of cell cycle arrest in human MDA-MB-231 cells assessed as accumulation at G0/G1 phase at 10 uM measured after 24 hrs by PI staining based flow cytometry (reference value: 76.36 %); format: functional
HepG2 = assay: Anticancer activity against human HepG2 cells assessed as cell growth inhibition measured after 48 hrs by MTT assay; format: functional, cell-based; conditions: HepG2, 48 h; how it was run: as §2
MCF7 = assay: Anticancer activity against human MCF-7 cells assessed as cell growth inhibition measured after 48 hrs by MTT assay; format: functional, cell-based; conditions: MCF7, 48 h; how it was run: as §2
MDA-MB-231 [20] = assay: Induction of cell cycle arrest in human MDA-MB-231 cells assessed as accumulation at G0/G1 phase at 20 uM measured after 24 hrs by PI staining based flow cytometry (reference value: 76.36 %); format: functional
MDA-MB-231 [21] = assay: Induction of apoptosis in human MDA-MB-231 cells assessed as increase in caspase 6 activity at 5 to 20 uM pretreated for 48 hrs followed by VEID-pNA substrate addition for 2 hrs by colorimetric analysis; format: functional, cell-based; conditions: dose 5-20 µM, time 50.0 hrs; how it was run: as §1
MDA-MB-231 [22] = assay: Induction of membrane disintegrity in human MDA-MB-231 cells assessed as increase in LDH release at 2.5 to 20 uM incubated for 48 hrs by LDH leakage assay; format: functional, cell-based; conditions: dose 2.5-20 µM
How it was run: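 Extracellular LDH kit assay. Cells were seeded at 4 x 10^3/well and treated 48 h at various concentrations. 20 µL of culture supernatant was assayed with absorbance at 450 nm. Results are expressed as % LDH leakage relative to untreated control cells; triplicate, mean ± SD.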

MDA-MB-231 [23] = assay: Induction of apoptosis in human MDA-MB-231 cells assessed as late apoptotic cells at 10 uM measured after 24 hrs by Annexin V-FITC/PI staining based flow cytometric analysis; format: functional
MDA-MB-231 [24] = assay: Induction of apoptosis in human MDA-MB-231 cells assessed as late apoptotic cells at 20 uM measured after 24 hrs by Annexin V-FITC/PI staining based flow cytometric analysis; format: functional
MDA-MB-231 [25] = assay: Induction of cell cycle arrest in human MDA-MB-231 cells assessed as accumulation at G1/S phase at 5 uM measured after 24 hrs by PI staining based flow cytometry (reference value: 19.33 %); format: functional

SMILES: COC(=O)c1c(-c2cc(O)c3c(c2)C(=O)c2cccc(O)c2C3=O)nn(-c2ccc(C(C)C)cc2)c1C(=O)OC
- Activity (MDA-MB-231 [1]): 34.14%
- Activity (MDA-MB-231 [2]): Active
- Activity (MDA-MB-231 [3]): 25.8%
- Activity (MDA-MB-231 [4]): 77.2%
- IC50 (B16-F10): 6.06 µM
- Activity (MDA-MB-231 [5]): 10.87%
- IC50 (HEK293): 21.2 µM
- Activity (MDA-MB-231 [6]): 61.45%
- Activity (MDA-MB-231 [7]): Active
- Activity (MDA-MB-231 [8]): 20.55%
- Activity (MDA-MB-231 [9]): Active
- Activity (MDA-MB-231 [10]): 17.43%
- Activity (MDA-MB-231 [11]): 0.05%
- Activity (MDA-MB-231 [12]): 0%
- Activity (MDA-MB-231 [13]): Active
- Activity (MDA-MB-231 [14]): 5.66%
- Activity (MDA-MB-231 [15]): 35.34%
- Activity (MDA-MB-231 [16]): 38.08%
- IC50 (MDA-MB-231 [17]): 1.66 µM
- Activity (MDA-MB-231 [18]): 0.62%
- Activity (MDA-MB-231 [19]): 65.81%
- IC50 (HepG2): 3.99 µM
- IC50 (MCF7): 2.68 µM
- Activity (MDA-MB-231 [20]): 74.2%
- Activity (MDA-MB-231 [21]): Active
- Activity (MDA-MB-231 [22]): Active
- Activity (MDA-MB-231 [23]): 14.24%
- Activity (MDA-MB-231 [24]): 50.45%
- Activity (MDA-MB-231 [25]): 22.19%

SMILES: COC(=O)c1c(-c2cc(O)c3c(c2)C(=O)c2cccc(O)c2C3=O)nn(-c2ccc(OC(F)(F)F)cc2)c1C(=O)OC
- IC50 (B16-F10): 6.09 µM
- IC50 (HEK293): 6.84 µM
- IC50 (MDA-MB-231 [17]): 3.68 µM
- IC50 (HepG2): 2.29 µM
- IC50 (MCF7): 1.16 µM

SMILES: CCOC(=O)c1c(-c2cc(O)c3c(c2)C(=O)c2cccc(O)c2C3=O)nn(-c2cccc(F)c2)c1C(=O)OCC
- IC50 (B16-F10): 5.4 µM
- IC50 (HEK293): 1.93 µM
- IC50 (MDA-MB-231 [17]): 1.85 µM
- IC50 (HepG2): 2.6 µM
- IC50 (MCF7): 7.26 µM

SMILES: COc1cccc2c1C(=O)c1c(O)c3c(c(O)c1C2=O)C[C@@](O)(C(=O)CO)C[C@@H]3O[C@H]1C[C@H](N)[C@H](O)[C@H](C)O1 [DOXORUBICIN]
- IC50 (B16-F10): 3.28 µM
- IC50 (HEK293): 1.65 µM
- IC50 (MDA-MB-231 [17]): 2.56 µM
- IC50 (HepG2): 2.35 µM

SMILES: CCOC(=O)c1c(-c2cc(O)c3c(c2)C(=O)c2cccc(O)c2C3=O)nn(-c2ccc(C#N)cc2)c1C(=O)OCC
- IC50 (B16-F10): 3.46 µM
- IC50 (HEK293): 1.97 µM
- IC50 (MDA-MB-231 [17]): 1.15 µM
- IC50 (HepG2): 1.34 µM
- IC50 (MCF7): 4.62 µM

SMILES: CCOC(=O)c1c(-c2cc(O)c3c(c2)C(=O)c2cccc(O)c2C3=O)nn(-c2ccc(Br)cc2)c1C(=O)OCC
- IC50 (B16-F10): 8.15 µM
- IC50 (HEK293): 9.07 µM
- IC50 (MDA-MB-231 [17]): 2.16 µM
- IC50 (HepG2): 1.26 µM
- IC50 (MCF7): 8.98 µM

SMILES: COC(=O)c1c(-c2cc(O)c3c(c2)C(=O)c2cccc(O)c2C3=O)nn(-c2ccccc2C)c1C(=O)OC
- IC50 (B16-F10): 3.34 µM
- IC50 (HEK293): 5.01 µM
- IC50 (MDA-MB-231 [17]): 1.49 µM
- IC50 (HepG2): 3.46 µM
- IC50 (MCF7): 4.66 µM

SMILES: O=Cc1cc(O)c2c(c1)C(=O)c1cccc(O)c1C2=O
- IC50 (B16-F10): 2.9 µM
- IC50 (HEK293): 4.49 µM
- IC50 (MDA-MB-231 [17]): 4.99 µM
- IC50 (HepG2): 3.15 µM
- IC50 (MCF7): 2.68 µM

SMILES: CCOC(=O)c1c(-c2cc(O)c3c(c2)C(=O)c2cccc(O)c2C3=O)nn(-c2ccccc2)c1C(=O)OCC
- IC50 (B16-F10): 2.22 µM
- IC50 (HEK293): 4.56 µM
- IC50 (MDA-MB-231 [17]): 21.7 µM
- IC50 (HepG2): 12.3 µM
- IC50 (MCF7): 3.18 µM
